Experimental data published in ChEMBL document CHEMBL4350992, “Identification of Diketopiperazine-Containing 2-Anilinobenzamides as Potent Sirtuin 2 (SIRT2)-Selective Inhibitors Targeting the "Selectivity Pocket", Substrate-Binding Site, and NAD+-Binding Site” (J Med Chem, 2019).
Calls of active or inactive are those of the source. No cut-off for these calls is given here.

Tests used:
[1] = target: NAD-dependent protein deacylase sirtuin-5, mitochondrial (Homo sapiens) (UniProt Q9NXA8); experiment: Inhibition of human N-terminal His-tagged SIRT5 (37 to 310 residues) expressed in Escherichia coli at 100 uM using flour de lys succinyl as substrate incubated for 3 hrs measured up to 30 mins by fluorescence assay relative to control
[2] = target: T1, NAD-dependent protein deacetylase sirtuin-3, mitochondrial (Homo sapiens) (UniProt Q9NTG7); experiment: Inhibition of human N-terminal His-tagged SIRT3 (102 to 399 residues) expressed in Escherichia coli at 100 uM using p53 (Gln-Pro-Lys-Lys(Ac)) (317 to 320 residues) as substrate incubated for 3 hrs measured up to 30 mins by fluorescence assay relative to control
T1 sequence (whole entry): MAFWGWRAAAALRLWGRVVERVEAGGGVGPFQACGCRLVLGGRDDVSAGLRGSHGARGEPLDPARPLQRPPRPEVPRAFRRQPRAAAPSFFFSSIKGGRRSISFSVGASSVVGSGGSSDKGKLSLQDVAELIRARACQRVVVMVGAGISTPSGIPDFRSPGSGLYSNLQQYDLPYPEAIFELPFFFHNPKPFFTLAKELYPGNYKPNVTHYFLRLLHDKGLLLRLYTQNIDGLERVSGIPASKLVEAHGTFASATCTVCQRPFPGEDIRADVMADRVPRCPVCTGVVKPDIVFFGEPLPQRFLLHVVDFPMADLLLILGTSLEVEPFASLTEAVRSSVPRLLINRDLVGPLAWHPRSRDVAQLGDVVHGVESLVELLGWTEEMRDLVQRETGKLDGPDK

[3] = target: T2, NAD-dependent protein deacetylase sirtuin-1 (Homo sapiens) (UniProt Q96EB6); experiment: Inhibition of human N-terminal His-tagged SIRT1 expressed in Escherichia coli at 100 uM using p53 (Arg-His-Lys-Lys(Ac)) (379 to 382 residues) as substrate incubated for 3 hrs measured up to 30 mins by fluorescence assay relative to control
T2 sequence (whole entry): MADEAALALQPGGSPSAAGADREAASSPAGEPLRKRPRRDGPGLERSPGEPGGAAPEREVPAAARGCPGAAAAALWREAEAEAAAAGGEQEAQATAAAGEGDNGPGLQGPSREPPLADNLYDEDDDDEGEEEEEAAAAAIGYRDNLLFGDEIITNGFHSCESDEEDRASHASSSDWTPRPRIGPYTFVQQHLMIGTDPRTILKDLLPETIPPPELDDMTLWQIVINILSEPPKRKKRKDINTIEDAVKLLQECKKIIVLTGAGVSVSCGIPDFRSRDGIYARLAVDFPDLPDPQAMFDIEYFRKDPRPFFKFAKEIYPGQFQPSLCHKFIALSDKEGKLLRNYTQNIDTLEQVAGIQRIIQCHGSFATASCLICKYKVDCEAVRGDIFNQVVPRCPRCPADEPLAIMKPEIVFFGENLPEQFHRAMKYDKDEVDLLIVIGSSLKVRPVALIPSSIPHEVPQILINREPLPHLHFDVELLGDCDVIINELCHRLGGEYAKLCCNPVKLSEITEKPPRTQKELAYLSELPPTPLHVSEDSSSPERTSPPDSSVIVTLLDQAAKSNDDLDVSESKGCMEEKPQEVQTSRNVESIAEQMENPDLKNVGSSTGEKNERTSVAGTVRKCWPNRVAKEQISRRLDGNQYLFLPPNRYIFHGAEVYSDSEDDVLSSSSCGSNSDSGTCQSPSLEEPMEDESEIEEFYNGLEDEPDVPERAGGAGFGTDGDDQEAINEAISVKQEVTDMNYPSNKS

[4] = Solubility of the compound in buffer/DMSO at 100 uM; type: physicochemical
[5] = target: T3, NAD-dependent protein deacetylase sirtuin-2 (Homo sapiens) (UniProt Q8IXJ6); experiment: Binding affinity to recombinant human full-length N-terminal His-tagged SIRT2 expressed in baculovirus infected Sf9 insect cells assessed as ADP ribose-compound complex formation measured after 5 mins in presence of NAD+ by MALDI-TOF analysis
T3 sequence (whole entry): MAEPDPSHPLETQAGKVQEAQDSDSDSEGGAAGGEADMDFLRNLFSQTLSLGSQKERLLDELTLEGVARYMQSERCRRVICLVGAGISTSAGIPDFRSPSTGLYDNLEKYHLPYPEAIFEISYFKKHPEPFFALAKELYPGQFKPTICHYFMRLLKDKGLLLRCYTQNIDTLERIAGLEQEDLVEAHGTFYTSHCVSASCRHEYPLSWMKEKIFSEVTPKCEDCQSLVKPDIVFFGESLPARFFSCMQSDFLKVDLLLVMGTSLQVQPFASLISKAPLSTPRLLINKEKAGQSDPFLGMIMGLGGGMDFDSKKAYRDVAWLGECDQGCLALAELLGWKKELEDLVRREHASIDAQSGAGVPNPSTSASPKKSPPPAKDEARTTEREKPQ
In short: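 Recombinant SIRT2 at 1.9 µM, 500 µM NAD⁺ and 1 mM compound were reacted for 5 min at 37°C in 40 mM sodium phosphate pH 7.0 with 240 mM NaCl, 120 mM imidazole, 0.2 mM DTT, 20% glycerol and 2% DMSO. Controls lacked compound, NAD⁺ or enzyme. Mixtures were diluted, desalted on C18 tips and analysed by MALDI-TOF in reflectron negative-ion mode with α-cyano-4-hydroxycinnamic acid matrix.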

MCF7 [6] = experiment: Growth inhibition of human MCF7 cells at 30 uM measured after 72 hrs by AlamarBlue assay relative to control; type: functional; details: MCF7, 72 h, read-out: GI
In short: (§1)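 MCF-7 cells in DMEM with 10% FBS were seeded at 1×10³ cells/well. After 24 h at 37°C, 5% CO₂, compound in medium was added at varying concentrations for 72 h. AlamarBlue was then added for 3 h and fluorescence read (ex 540/em 590 nm). Percent growth was calculated from the readings, and GI50 from the dose response. Three independent determinations.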

N2a [7] = experiment: Induction of neurite outgrowth in mouse Neuro2a cells assessed as differentiated cells at 2 uM measured after 24 hrs by microscopic analysis (reference value: 2.53 +/- 0.76%); type: functional
In short: (§2)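 N2a cells were plated at 1×10⁴ cells/mL in DMEM with 10% FBS, then switched to DMEM with 2% FBS for differentiation. Compound was added for 24 or 48 h and morphology scored by microscopy. A cell counted as differentiated if it had ≥1 neurite longer than twice the soma diameter; ≥100 cells were counted per condition. Triplicate experiments, mean ± SD, one-way ANOVA with Dunnett's test.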

[8] = target: T4, NAD-dependent protein deacetylase sirtuin-1 (Homo sapiens, UniProt Q96EB6); experiment: Inhibition of human N-terminal His-tagged SIRT1 expressed in Escherichia coli using p53 (Arg-His-Lys-Lys(Ac)) (379 to 382 residues) as substrate incubated for 3 hrs measured up to 30 mins by fluorescence assay
T4 sequence (Q96EB6 whole entry): T2 sequence (whole entry)

[9] = target: T3, NAD-dependent protein deacetylase sirtuin-2 (Homo sapiens); experiment: Competitive inhibition of human N-terminal His-tagged SIRT2 expressed in Escherichia coli up to uM using varying levels of p53 (Gln-Pro-Lys-Lys(Ac)) (317 to 320 residues) as substrate incubated for 3 hrs measured up to 30 mins in presence of NAD+ by Lineweaver-burk plot analysis; details: in the assay text read “incubated for 45 mins” for “incubated for 3 hrs”
In short: (§3)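 The Fluor de Lys SIRT2 assay was run with reaction time shortened to 45 min. The acetylated substrate concentration was varied at saturating NAD⁺. Inhibitor was tested at 0, 0.1, 0.4, 0.6 and 1 µM, or at 0, 0.02, 0.06, 0.1 and 0.4 µM. Ki was derived from Michaelis–Menten and Lineweaver–Burk plots.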

[10] = target: Histone deacetylase (Homo sapiens) (UniProt Q13547+O15379+Q9UBN7+Q92769+Q9UQL6+Q8WUI4+Q9BY41+Q96DB2+P56524+Q9UKV0+Q969S8); experiment: Inhibition of HDAC in human HeLa cell nuclear extract at 2.5 to 100 uM using fluor de lys as substrate by fluorescence assay; type: cell-free
[11] = target: T5, NAD-dependent protein deacetylase sirtuin-2 (Homo sapiens, UniProt Q8IXJ6); experiment: Inhibition of human N-terminal His-tagged SIRT2 expressed in Escherichia coli using p53 (Gln-Pro-Lys-Lys(Ac)) (317 to 320 residues) as substrate incubated for 3 hrs measured up to 30 mins in presence of NAD+ by fluorescence-based Michaelis-Menten plot analysis; details: in the assay text read “incubated for 45 mins” for “incubated for 3 hrs”; in short: as §3
T5 sequence (Q8IXJ6 whole entry): T3 sequence (whole entry)

MCF7 [12] = experiment: Growth inhibition of human MCF7 cells measured after 72 hrs by AlamarBlue assay; type: functional; in short: as §1
[13] = target: Lysine-specific demethylase 5A (Homo sapiens) (UniProt P29375); experiment: Inhibition of human C-terminal FLAG-tagged KDM5A (1 to 1090 residues) expressed in baculovirus infected Sf9 insect cells at 2.5 to 100 uM using H3(1-21)K4(Me3)-GGK(Biotin)/2-OG as substrate measured after 1 hr by Alphalisa assay
[14] = target: T2, NAD-dependent protein deacetylase sirtuin-1 (Homo sapiens); experiment: Inhibition of human N-terminal His-tagged SIRT1 expressed in Escherichia coli at 50 uM using p53 (Arg-His-Lys-Lys(Ac)) (379 to 382 residues) as substrate incubated for 3 hrs measured up to 30 mins by fluorescence assay relative to control
[15] = target: T3, NAD-dependent protein deacetylase sirtuin-2 (Homo sapiens); experiment: Inhibition of human N-terminal His-tagged SIRT2 expressed in Escherichia coli at 1 uM using p53 (Gln-Pro-Lys-Lys(Ac)) (317 to 320 residues) as substrate incubated for 3 hrs measured up to 30 mins by fluorescence assay relative to control
N2a [16] = experiment: Induction of neurite outgrowth in mouse Neuro2a cells assessed as differentiated cells at 2 uM measured after 48 hrs by microscopic analysis (reference value: 4.18 +/- 1.67%); type: functional; in short: as §2
[17] = target: T5, NAD-dependent protein deacetylase sirtuin-2; experiment: Inhibition of human N-terminal His-tagged SIRT2 expressed in Escherichia coli using p53 (Gln-Pro-Lys-Lys(Ac)) (317 to 320 residues) as substrate incubated for 3 hrs measured up to 30 mins by fluorescence assay
[18] = target: T3, NAD-dependent protein deacetylase sirtuin-2 (Homo sapiens); experiment: Inhibition of human N-terminal His-tagged SIRT2 expressed in Escherichia coli at 10 uM using p53 (Gln-Pro-Lys-Lys(Ac)) (317 to 320 residues) as substrate incubated for 3 hrs measured up to 30 mins by fluorescence assay relative to control
N2a [19] = experiment: Induction of neurite outgrowth in mouse Neuro2a cells at 0.2 to 2 uM measured after 24 to 48 hrs by microscopic analysis; type: functional, cell-based; in short: as §2
[20] = target: T1, NAD-dependent protein deacetylase sirtuin-3, mitochondrial (Homo sapiens); experiment: Inhibition of human N-terminal His-tagged SIRT3 (102 to 399 residues) expressed in Escherichia coli at 50 uM using p53 (Gln-Pro-Lys-Lys(Ac)) (317 to 320 residues) as substrate incubated for 3 hrs measured up to 30 mins by fluorescence assay relative to control

Sequence of NAD-dependent protein deacylase sirtuin-5, mitochondrial (Homo sapiens) (Q9NXA8 37-310 limits assumed): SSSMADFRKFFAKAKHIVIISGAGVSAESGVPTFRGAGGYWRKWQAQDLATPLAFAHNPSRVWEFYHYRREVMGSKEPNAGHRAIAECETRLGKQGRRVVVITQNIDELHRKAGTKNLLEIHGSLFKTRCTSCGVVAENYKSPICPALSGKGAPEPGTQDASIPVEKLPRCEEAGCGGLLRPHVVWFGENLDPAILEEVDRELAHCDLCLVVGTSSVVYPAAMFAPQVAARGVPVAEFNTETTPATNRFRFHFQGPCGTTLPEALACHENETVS
Sequence of Lysine-specific demethylase 5A (Homo sapiens) (P29375 whole entry, the tested form may be a part): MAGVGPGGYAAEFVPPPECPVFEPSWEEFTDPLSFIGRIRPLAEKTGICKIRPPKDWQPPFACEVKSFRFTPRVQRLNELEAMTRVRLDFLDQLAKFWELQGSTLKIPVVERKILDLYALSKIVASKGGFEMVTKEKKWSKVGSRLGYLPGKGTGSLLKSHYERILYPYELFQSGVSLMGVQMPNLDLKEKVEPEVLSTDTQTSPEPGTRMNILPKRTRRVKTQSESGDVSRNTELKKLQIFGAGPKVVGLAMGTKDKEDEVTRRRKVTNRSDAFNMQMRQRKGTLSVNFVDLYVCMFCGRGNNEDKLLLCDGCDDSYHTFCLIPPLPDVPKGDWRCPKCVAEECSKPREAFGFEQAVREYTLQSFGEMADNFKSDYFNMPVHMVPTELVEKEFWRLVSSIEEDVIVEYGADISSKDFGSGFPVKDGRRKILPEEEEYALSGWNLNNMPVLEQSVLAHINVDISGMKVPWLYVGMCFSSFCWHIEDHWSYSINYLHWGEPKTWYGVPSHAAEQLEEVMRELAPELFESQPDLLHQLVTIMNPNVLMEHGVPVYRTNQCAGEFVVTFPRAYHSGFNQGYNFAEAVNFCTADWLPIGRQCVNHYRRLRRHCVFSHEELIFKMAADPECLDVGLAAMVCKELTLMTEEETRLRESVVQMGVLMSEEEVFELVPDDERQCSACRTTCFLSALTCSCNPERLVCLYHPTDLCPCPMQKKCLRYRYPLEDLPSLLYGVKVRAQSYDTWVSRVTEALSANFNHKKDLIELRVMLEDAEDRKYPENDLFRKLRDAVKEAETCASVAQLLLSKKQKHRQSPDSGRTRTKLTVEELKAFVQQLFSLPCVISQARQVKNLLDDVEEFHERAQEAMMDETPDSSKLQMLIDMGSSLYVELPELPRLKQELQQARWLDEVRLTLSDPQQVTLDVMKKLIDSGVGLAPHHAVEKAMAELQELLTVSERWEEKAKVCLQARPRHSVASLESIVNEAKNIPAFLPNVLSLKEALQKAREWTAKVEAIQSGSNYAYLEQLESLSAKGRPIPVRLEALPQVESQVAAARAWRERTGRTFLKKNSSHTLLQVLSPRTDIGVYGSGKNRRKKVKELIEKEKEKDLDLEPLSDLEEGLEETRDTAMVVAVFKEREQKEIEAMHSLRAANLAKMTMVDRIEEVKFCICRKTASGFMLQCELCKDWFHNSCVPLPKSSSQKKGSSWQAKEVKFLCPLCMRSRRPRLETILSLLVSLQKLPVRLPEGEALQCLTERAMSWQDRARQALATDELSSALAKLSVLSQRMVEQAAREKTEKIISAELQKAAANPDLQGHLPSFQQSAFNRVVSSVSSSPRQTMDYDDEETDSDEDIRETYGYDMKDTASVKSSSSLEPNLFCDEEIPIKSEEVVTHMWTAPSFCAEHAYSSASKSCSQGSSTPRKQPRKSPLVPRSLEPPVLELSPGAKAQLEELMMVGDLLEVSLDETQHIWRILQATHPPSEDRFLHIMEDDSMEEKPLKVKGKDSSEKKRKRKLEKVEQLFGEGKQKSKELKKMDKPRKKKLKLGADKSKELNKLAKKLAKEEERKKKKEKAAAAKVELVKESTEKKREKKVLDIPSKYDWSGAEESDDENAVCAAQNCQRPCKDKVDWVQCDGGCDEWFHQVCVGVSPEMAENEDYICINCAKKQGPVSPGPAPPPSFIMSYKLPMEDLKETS

| Compound | inhibition [1] [%] | inhibition [2] [%] | inhibition [3] [%] | inhibition of growth at 30 µM (MCF7 [6]) [%] | inhibition [9] | Ki [11] [nM] | inhibition [14] [%] | inhibition [15] [%] | IC50 [17] [nM] | inhibition [18] [%] | other results |
| --- | --- | --- | --- | --- | --- | --- | --- | --- | --- | --- | --- |
| C[C@H](NC(=O)[C@H](CCCCNC(=O)CNC(=O)c1ccccc1Nc1cccc(OCCc2ccccc2)c1)NC(=O)OCc1ccccc1)C(N)=O | 6 | 61 | 51 | – | – | – | – | – | – | – | solubility [4]: Insoluble |
| O=C1CNC(=O)[C@H](CCCCNC(=S)CNC(=O)c2ccccc2Nc2cccc(OCCc3ccccc3)c2)N1 | 0 | – | – | 96 | Active | 68 | 41 | 73 | 310 | – | Activity [5]: Active; Activity (N2a [7]): 4.54%; IC50 [8]: 77400 nM; inhibition [10]: inactive; growth inhibition (GI) (MCF7 [12]): Dose-dependent effect; GI50 (MCF7 [12]; MCF7, 72 h): 11500 nM; inhibition [13]: inactive; Activity (N2a [16]): 12.27% |
| O=C(CNC(=O)c1ccccc1Nc1cccc(OCCc2ccccc2)c1)NCCCC[C@@H]1NC(=O)CNC1=O | 2 | 17 | 13 | 40 | Active | 470 | 9 | 59 | 600 | 92 | Activity (N2a [19]): inactive |
| Cc1cc(C)nc(SCC(=O)Nc2cccc(Nc3ccccc3C(N)=O)c2)n1 | 16 | 80 | 28 | – | – | – | 16 | 47 | 1180 | 93 | inhibition [20]: 63% |
